# Results published in ChEMBL document CHEMBL1131052, “Bis-substituted malonic acid hydroxamate derivatives as inhibitors of human neutrophil collagenase (MMP8)” (J Med Chem, 1998).
# Target: Neutrophil collagenase (Homo sapiens, UniProt P22894)
# Test: Inhibition of human neutrophil collagenase (Matrix metalloprotease-8)
# Summary of the method: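 Catalytic domain of MMP8 (Phe79–Gly242) at 8 nM; fluorogenic substrate Dnp-Pro-Leu-Gly-Leu-Trp-Ala-D-Arg-NH2 at 1 × 10^-5 M; 10 mM CaCl2, 100 mM NaCl, 50 mM Tris/HCl pH 7.6, 25 °C. Initial hydrolysis rates were taken from the fluorescence rise at 350 nm over 100 s. IC50 values were fitted from these rates, and Ki values were derived from the kinetic data.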
# Chain of Neutrophil collagenase (P22894 whole entry): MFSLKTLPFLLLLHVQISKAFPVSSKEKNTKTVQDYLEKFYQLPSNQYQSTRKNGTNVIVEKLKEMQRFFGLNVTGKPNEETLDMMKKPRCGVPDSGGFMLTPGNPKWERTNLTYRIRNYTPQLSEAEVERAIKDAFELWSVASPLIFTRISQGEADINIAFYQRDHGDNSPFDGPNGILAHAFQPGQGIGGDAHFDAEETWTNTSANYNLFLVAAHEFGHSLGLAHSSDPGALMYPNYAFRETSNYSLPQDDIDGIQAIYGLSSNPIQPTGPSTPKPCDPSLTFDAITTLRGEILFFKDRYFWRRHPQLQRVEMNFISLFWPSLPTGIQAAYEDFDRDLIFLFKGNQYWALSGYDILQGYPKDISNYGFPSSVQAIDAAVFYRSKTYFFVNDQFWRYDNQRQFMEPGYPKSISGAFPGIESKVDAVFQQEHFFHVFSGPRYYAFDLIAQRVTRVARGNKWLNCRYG
row,Ki [µM],Structure (SMILES)
1,1.5,O=C(NO)C1(C(=O)NCc2ccccc2)Cc2ccccc2C1
2,1.1,CC(Cc1ccccc1)(C(=O)NO)C(=O)NCc1ccccc1 (stereo not given)
3,9.6,CC(Cc1ccccc1)(C(=O)NO)C(=O)NCCc1ccccc1 (stereo not given)
4,45,CC(Cc1ccccc1)(C(=O)NO)C(=O)Nc1cccc2ccccc12 (stereo not given)
5,41,CCOC(=O)C(C)(CC(C)C)C(=O)NO (stereo not given)
6,0.38,CC(Cc1ccccc1)(C(=O)NO)C(=O)NCCCCc1ccccc1 (stereo not given)
7,41,CC(Cc1ccccc1)(C(=O)NO)C(=O)NCc1ccc(C(=O)O)cc1 (stereo not given)
8,8.1,CC(Cc1ccccc1)(C(=O)NO)C(=O)N1CCc2ccccc2C1 (stereo not given)
9,0.3,O=C(NO)C1(C(=O)NCCCc2ccccc2)Cc2ccccc2C1
10,11,CCOC(=O)C(C)(Cc1ccccc1)C(=O)NO (stereo not given)
11,0.24,CC(Cc1ccccc1)(C(=O)NO)C(=O)NCCCc1ccccc1 (stereo not given)
12,2.3,CC(=O)NC(Cc1ccccc1)(C(=O)NO)C(=O)NCc1ccccc1 (stereo not given)
13,44,CC(Cc1ccccc1)(C(=O)NO)C(=O)Nc1ccccc1 (stereo not given)
14,1.9,O=C(NO)C1(C(=O)NCCCc2ccccc2)Cc2ccccc2-c2ccccc2C1
15,1.9,O=C(NO)C(O)(Cc1ccccc1)C(=O)NCc1ccccc1 (stereo not given)
